Compound activity deposited in PubChem BioAssay by several laboratories.
An excerpt weighted towards active compounds, which were near 6.8% of everything screened.
PHOSPHO1 inh = PHOSPHO1 (human) inhibition; Q8TCT1; recombinant PHOSPHO1, absorbance phosphatase assay; 290,000 tested, 1.1% active; AID 1565; inhibition, % at 13.3 µM; in the data active = inhibition above about 60%
Target sequence (Q8TCT1 whole entry, looked up): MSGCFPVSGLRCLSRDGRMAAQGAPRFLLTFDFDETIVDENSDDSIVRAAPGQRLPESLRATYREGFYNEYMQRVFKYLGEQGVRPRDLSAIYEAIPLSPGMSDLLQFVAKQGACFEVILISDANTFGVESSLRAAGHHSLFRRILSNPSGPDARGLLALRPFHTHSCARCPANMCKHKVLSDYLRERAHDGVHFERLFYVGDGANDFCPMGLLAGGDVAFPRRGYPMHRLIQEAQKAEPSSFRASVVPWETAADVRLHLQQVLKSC
core dimer inh = blocks dimerization of HCV core protein. TR-FRET GST/Flag-core106 dimerization, 1536-well. inhibition, % at 5 µM. 300,000 tested, 0.33% active;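 active = inhibition above the mean of all tested compounds plus 3 SD, set per screening campaign, cut at about 45% in these data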
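Assay system: GST-tagged and Flag-tagged HCV core protein residues 1-106 / Times: compound-protein-antibody incubation 4 h at 22.5 °C / Signal: time-resolved FRET, ex 340 nm, em 617 and 671 nm / Evaluation: % inhibition based on acceptor/donor emission ratio / Benchmarks: wells lacking GST-core106 and wells with excess unlabelled core106 / Repeats: singlicate, one well per compound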
AI-2 QS modul = Vibrio harveyi AI-2 quorum sensing modulation; 300,000 tested, 0.4% active; Vibrio harveyi JMH597 AI-2 luminescence/OD600 ratio, 9 h; active compounds read low; strain lacks LuxN and CqsS sensors; 0 = neutral-control median; activity change, % at 7.5 µM; in the data active = activity change below about -75%, passing the limit was not always enough;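 note: luminescence divided by OD600 gain over 9 h not by final OD600 alone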
HSF1 activator = increases HSF-1 driven luciferase reporter signal; NIH3T3-HGL HSF-1 luciferase reporter, MG132, 8 h; 100% = twice DMSO control signal; activation, % at 9 µM; 300,000 tested, 1.7% active;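 active = mean replicate activation of at least 50% with a set share of replicates each reaching 50%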;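 note: 0% = median of the neutral control wells and 100% = twice that signal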
ALR inh = human ALR oxidase inhibition via reduced H2O2; purified ALR, DTT oxidation, H2O2 HRP-luminol luminescence; inhibition, % (test concentration not listed); 290,000 tested, 3.8% active; AID 485317;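 active = mean replicate inhibition above about 79%, with every replicate also reaching it, limit read from the data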
Target sequence (P55789 whole entry, looked up): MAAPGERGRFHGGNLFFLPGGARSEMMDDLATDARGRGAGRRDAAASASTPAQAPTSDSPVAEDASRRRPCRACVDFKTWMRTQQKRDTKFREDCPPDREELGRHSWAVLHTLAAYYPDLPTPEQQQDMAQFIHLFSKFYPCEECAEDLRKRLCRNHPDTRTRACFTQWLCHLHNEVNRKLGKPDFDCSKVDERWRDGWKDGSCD
HSF1 inh = HSF1 inhibition; NIH3T3-HGL HSE-luciferase, MG132-induced, luminescence 8 h; active compounds read low; 300,000 tested, 0.77% active; activity change, negative = inhibition, % at 7.5 µM (by protocol);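 active = more than half of replicate wells show activity change below -50%, luminescence cut by over half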;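 note: luciferase reports HSF-1 transcriptional activity via heat shock element; 0% = median of DMSO wells and -100% = zero luminescence signal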
* marks the source's active call; other numbers are inactive results.

For CCc1nn(C(CC)C(=O)NCc2cccc(OC)c2)c(=O)c2cc3occc3n12 (stereo not given) the results were PHOSPHO1 inh 44.5, core dimer inh 0.6, AI-2 QS modul 4.2, HSF1 activator 6.5, ALR inh -2.0 and HSF1 inh -0.8.
`Nc1c(Br)c(=O)[nH]c(=O)n1-c1ccc(F)cc1` gave PHOSPHO1 inh 28.0, core dimer inh -6.3, AI-2 QS modul 40.8, HSF1 activator 3.4, ALR inh 62.8 and HSF1 inh -2.5.
Screening CCSc1nnc(NC(=O)C2CCCN(S(=O)(=O)c3cnc[nH]3)C2)s1 (stereo not given) returned PHOSPHO1 inh 30.2, core dimer inh 1.2, AI-2 QS modul 30.4, HSF1 activator 4.3, ALR inh 92.8* and HSF1 inh -7.1.
Screening O=C1C(NS(=O)(=O)c2cccs2)=C(N2CCN(c3ccccc3)CC2)C(=O)c2ccccc21 returned PHOSPHO1 inh 76.1*, core dimer inh 8.8, AI-2 QS modul 10.8, HSF1 activator 39.6, ALR inh -5.6 and HSF1 inh 28.2.
For CCCNC(=O)C(Cc1cccc(C#N)c1)NC(=O)c1ccc(C#N)cc1 (stereo not given) the results were ALR inh -5.7.
`CC(C)(Cc1ccccc1)/[N+]([O-])=C\c1ccccc1` gave core dimer inh -10.7, AI-2 QS modul 2.9, HSF1 activator -12.3 and HSF1 inh 0.9.
`COCCNC(=O)COC(=O)CSCc1nc2ccccc2s1` gave PHOSPHO1 inh 25.9, core dimer inh -8.9, AI-2 QS modul 10.9, HSF1 activator 2.7, ALR inh 98.2* and HSF1 inh -0.2.
COc1ccc(S(=O)(=O)Nc2c(C(=O)O)[nH]c3ccccc23)cc1OC was read as PHOSPHO1 inh -5.8, core dimer inh -10.1, AI-2 QS modul 37.9, HSF1 activator 11.0, ALR inh 10.5 and HSF1 inh 3.5.
COc1ccc(OC)c(-c2c3cc(O)c(=O)cc-3oc3cc(O)c(O)cc23)c1 was read as PHOSPHO1 inh 47.9, core dimer inh 38.6 and ALR inh 80.4*.
Screening NC(=O)c1ccsc1NC(=O)COc1ccccc1 returned PHOSPHO1 inh 14.0, core dimer inh 6.6, AI-2 QS modul 34.1, HSF1 activator 69.2*, ALR inh -4.2 and HSF1 inh 37.0.
Screening CCN1CCN(CCCNC(=O)CS(=O)(=O)Cc2nc(-c3cccc(OC)c3)oc2C)CC1 returned PHOSPHO1 inh 29.3, core dimer inh -7.1, AI-2 QS modul -4.9, HSF1 activator 4.1, ALR inh 90.5* and HSF1 inh 4.6.
CCOC(=O)c1sc(NC(=O)CSC(=S)N2CCN(C)CC2)nc1C was read as PHOSPHO1 inh 20.3, core dimer inh -1.2, AI-2 QS modul 13.2, HSF1 activator 6.8, ALR inh 98.8* and HSF1 inh 8.4.
`O=C(COc1ccc(S(=O)(=O)N2CCOCC2)cc1)N1CCN(c2ccccc2)CC1` gave PHOSPHO1 inh 67.8*, core dimer inh -22.2, AI-2 QS modul 11.2, HSF1 activator 16.7, ALR inh 27.8 and HSF1 inh 0.5.
CCC(NC(=S)NCc1ccccc1)C(=O)O (stereo not given) was read as PHOSPHO1 inh 12.8, core dimer inh 1.3, AI-2 QS modul -1.5, HSF1 activator -67.5, ALR inh -2.1 and HSF1 inh -60.3*.
For Cc1ccc(-c2cc(C(=O)O)c3sc(N4CCCCC4)nc3n2)cc1 the results were PHOSPHO1 inh -22.1, core dimer inh 2.1, AI-2 QS modul 16.6, HSF1 activator -8.2, ALR inh 98.3* and HSF1 inh 1.9.
For CCC(C)C(=O)Nc1nc(C)c(-c2csc(Nc3ccccc3OC)n2)s1 (stereo not given) the results were PHOSPHO1 inh 74.3*, core dimer inh -6.7, AI-2 QS modul 14.7, HSF1 activator 6.1, ALR inh 15.4 and HSF1 inh 2.6.
`Cn1nc(-c2ccccc2)c(CO)c1Oc1ccc(F)cc1` gave PHOSPHO1 inh -16.5, core dimer inh -0.3, AI-2 QS modul 6.4, HSF1 activator 6.9, ALR inh -13.3 and HSF1 inh 6.4.
O=C/C(=C\Nc1ccc(C(=O)N2CCOCC2)cc1)c1nc2ccccc2o1 was read as PHOSPHO1 inh -3.9, core dimer inh -0.1, AI-2 QS modul 10.7, HSF1 activator -1.8, ALR inh -20.9 and HSF1 inh -8.8.
`CC1CCN(S(=O)(=O)N2CCC(C(=O)NCc3cccnc3)CC2)CC1` gave PHOSPHO1 inh 33.4, core dimer inh 2.2, AI-2 QS modul 17.6, HSF1 activator -10.2, ALR inh 0.1 and HSF1 inh -7.4.
`CS(=O)(=O)c1ccc(S(=O)CC(=O)OCc2ccccc2)c([N+](=O)[O-])c1` (stereo not given) gave PHOSPHO1 inh -3.1, AI-2 QS modul 94.6, HSF1 activator -94.3 and HSF1 inh -94.3*.
Screening O=C(O)/C=C/C(=O)Nc1ccc(Oc2ccccc2)cc1 returned PHOSPHO1 inh 40.3, core dimer inh -0.7, AI-2 QS modul 47.1, HSF1 activator -59.0, ALR inh 51.4 and HSF1 inh -54.1*.
Screening CCCCCC[n+]1c(-c2ccccc2)csc1Nc1ccccc1 returned PHOSPHO1 inh -3.4, core dimer inh -4.9, AI-2 QS modul 30.9, HSF1 activator 63.3*, ALR inh -1.9 and HSF1 inh 21.7.
For O=C(O)/C=C/c1ccc(O)c(O)c1 the results were PHOSPHO1 inh -1.4, core dimer inh 9.0, AI-2 QS modul 20.9, HSF1 activator -2.0, ALR inh 98.2* and HSF1 inh -7.2.
`Cn1c(/C(C#N)=C/c2ccncc2)nc2ccccc21` gave PHOSPHO1 inh 16.1, core dimer inh -6.5, AI-2 QS modul 19.8, HSF1 activator 40.1, ALR inh 3.1 and HSF1 inh 4.0.
For Cc1ccc(OCC(=O)Nc2ccc(CN3CCOCC3)cc2)cc1 the results were PHOSPHO1 inh 61.0*, core dimer inh 6.1, AI-2 QS modul 23.7, HSF1 activator 11.7, ALR inh 0.5 and HSF1 inh -5.2.
Screening O=Cc1c(Sc2ccccn2)nc2ccccn2c1=O returned PHOSPHO1 inh -11.6, core dimer inh 4.7, AI-2 QS modul 5.9, HSF1 activator 20.5, ALR inh 97.5* and HSF1 inh 15.3.
`COC(=O)c1ccc(COc2ccc(/C=N/Nc3cccc(C(=O)O)c3)cc2)cc1` gave PHOSPHO1 inh 67.6*, core dimer inh 3.7, AI-2 QS modul 21.9, HSF1 activator 8.7, ALR inh -3.6 and HSF1 inh 6.5.
For CN(C)C(=O)c1cc(C(=O)c2ccccc2Cl)c[nH]1 the results were PHOSPHO1 inh 47.1, core dimer inh -4.2, AI-2 QS modul 15.8, HSF1 activator 5.1, ALR inh -17.0 and HSF1 inh 0.2.
`CCOC(=O)CN1C(=O)CN(c2ccc(C)c(C)c2)C1=O` gave PHOSPHO1 inh 9.1, core dimer inh 0.9, AI-2 QS modul 13.2, HSF1 activator 11.2, ALR inh -3.2 and HSF1 inh -7.8.
COc1ccccc1CNC(=O)C1CCN(S(=O)(=O)c2cccc([N+](=O)[O-])c2)CC1 was read as PHOSPHO1 inh 31.0, core dimer inh 8.2, AI-2 QS modul 27.6, HSF1 activator 7.1, ALR inh -8.2 and HSF1 inh 7.4.
Screening O=C(CCN1C(=O)C2CC=C(Cl)CC2C1=O)NCc1ccco1 (stereo not given) returned PHOSPHO1 inh 29.0, core dimer inh -3.9, AI-2 QS modul 6.8, HSF1 activator -14.7, ALR inh 3.5 and HSF1 inh -1.3.
